Results as given in ChEMBL document CHEMBL4725411, “A Phosphoramidate Strategy Enables Membrane Permeability of a Non-nucleotide Inhibitor of the Prolyl Isomerase Pin1” (ACS Med Chem Lett, 2020).
Activity calls are given as the source filed them. No cut-off for these calls is given here.

Legend:
[1] = molecular target: Peptidyl-prolyl cis-trans isomerase NIMA-interacting 1 (Homo sapiens, UniProt Q13526); assay: Displacement of FITC-WFYpSPFLE from human Pin1 (45-163) catalytic domain by fluorescence polarization assay
[2] = system: PC-3; assay: Inhibition of colony formation in human PC-3 cells; assay type: functional, cell-based
Outline: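 PC3 cells treated at low density, colony formation scored. Mean of triplicate experiments, error as SD.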

[3] = Octanol/water partition coefficient, logP of compound; assay type: physicochemical
[4] = Prodrug conversion in human K562 cells assessed as cytosolic enzyme product of 1-R-phosphate after 5 hrs by UPLC-MS analysis; assay type: ADME, cell-based; conditions: k562, 5 h
Outline: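 K562 cells exposed 5 h in serum-free medium, then washed extensively, centrifuged and extracted with ethyl acetate. Products quantified by UPLC-MS. DMSO solvent control subtracted as background. Average of duplicates with full range.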

[5] = Prodrug conversion in cell free extract; assay type: ADME
Outline: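 Cell-free control run in medium without cells, then ethyl acetate extraction and UPLC-MS for the intermediate and the free phosphate.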

[6] = Prodrug release in human K562 cells assessed as 1R-phosphate binding to Pin1 at 25 uM after 5 hrs by Western blot based cellular thermal shift assay; assay type: ADME, cell-based; conditions: k562, 5 h
Outline: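 K562 cells exposed to prodrug at 25 μM or 0.25% DMSO for 5 h, then heated across 38–60 °C and lysed. Soluble Pin1 measured by Western blot. Three independent experiments, error as SEM.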

[7] = Prodrug conversion in human MDA-MB-231 cells assessed as increase in Pin1 level mesured longer than 24 hrs; assay type: ADME, cell-based; conditions: mda-mb-231, 24 h
Outline: (§1)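 MDA-MB-231 cells treated over a dose series for 72 h (longer than 24 h), with or without the Hint1 inhibitor TrpGc at 100 μM. Pin1 abundance at normal temperature used as the read-out.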

[8] = Prodrug conversion in human MDA-MB-231 cells assessed as increase in Pin1 level at 5 uM in presence of 100 uM TrpGc Hint1 inhibitor; assay type: ADME, cell-based; conditions: mda-mb-231, 5 µM; outline: as §1
[9] = Prodrug release in human MDA-MB-231 cells assessed as 1R-phosphate binding to Pin1 at 25 uM at fixed temperature 48 degC by Western blot based assay; assay type: ADME, cell-based; conditions: mda-mb-231, 25 µM
Outline: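 MDA-MB-231 cells dosed at 25 μM or with 0.25% DMSO for 5 h, heated at a fixed 48 °C and lysed. Soluble Pin1 measured by Western blot in biological quadruplicates.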

[10] = system: PC-3; assay: Antiproliferative activity in human PC-3 cells after 72 hrs by ATP-Glo assay; assay type: functional, cell-based
Outline: (§2)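 PC3 cells grown to higher confluence, compound exposure 72 h. Proliferation read by ATP-Glo luminescence or by MTT.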

[11] = system: PC-3; assay: Antiproliferative activity in human PC-3 cells after 72 hrs by MTT assay; assay type: functional, cell-based; outline: as §2

Chain of Peptidyl-prolyl cis-trans isomerase NIMA-interacting 1 (Q13526 whole entry, the tested form may be a part): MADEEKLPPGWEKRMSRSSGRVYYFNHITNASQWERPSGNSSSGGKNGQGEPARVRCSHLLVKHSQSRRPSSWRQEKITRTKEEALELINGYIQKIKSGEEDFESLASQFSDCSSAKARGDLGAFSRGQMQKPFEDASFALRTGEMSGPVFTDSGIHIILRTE

IC50 [1] [µM]	logP [3]	Drug metabolism [4]	Drug metabolism [5]	Drug metabolism [6]	Drug metabolism [7]	Drug metabolism [8]	Drug metabolism [9]	Compound	inhibition [2]	Activity [10]	Activity [11]
> 10	–	–	–	–	–	–	–	CCOC(=O)CNP(=O)(OC[C@H](Cc1ccccc1)NC(=O)c1cc2ccccc2s1)Oc1ccccc1 (some centres undefined)	inactive	–	–
> 10	0.27	Metabolite_Detected	Metabolite_Notdetected	Metabolite_Detected	Metabolite_Detected	Metabolite_Notdetected	Metabolite_Detected	CCOC(=O)CNP(=O)(OC[C@@H](Cc1ccccc1)NC(=O)c1cc2ccccc2s1)Oc1ccccc1 (some centres undefined)	Active	inactive	inactive
–	< -4.6	–	–	–	–	–	–	O=C(N[C@@H](COP(=O)(O)O)Cc1ccccc1)c1cc2ccccc2s1	–	–	–
